The text below walks through data of ChEMBL document CHEMBL2069278, “Novel substituted benzothiophene and thienothiophene carboxanilides and quinolones: synthesis, photochemical synthesis, DNA-binding properties, antitumor evaluation and 3D-derived QSAR analysis” (J Med Chem, 2012).

Activity calls are given as the source filed them. The calls are words filed in the database; no cut-off is given here. Bounds are passed on as bounds.

For one assay, the system named is SW-620. As to the kind of experiment: Cytotoxicity against human SW620 cells after 72 hrs by MTT assay. The assay is classed as functional, cell-based. Particulars: SW-620, 72 h. In short, it runs like this:
(§1)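 Cells seeded on day 0 at 1 × 10^4 to 3 × 10^4 cells/mL (adherent lines in DMEM, MOLT-4 in suspension in RPMI, 10% FBS, 37 °C, 5% CO2); 10-fold dilutions 10−8–10−4 M for 72 h; MTT, OD 570 nm; percentage growth versus time-zero and control; IC50 by linear regression; quadruplicate, at least two experiments.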
For orientation: Tetrazolium dyes change colour on reduction, which living cells bring about.

Another assay relates to HCT-116. As to the kind of experiment: Cytotoxicity against human HCT116 cells after 72 hrs by MTT assay. The assay is classed as functional, cell-based. Particulars: HCT-116, 72 h. In short, it runs like this:
as §1

The subject of another assay is MOLT-4. As to the kind of experiment: Cytotoxicity against human MOLT4 cells after 72 hrs by MTT assay. The assay is classed as functional, cell-based. Particulars: MOLT-4, 72 h. The procedure, abridged:
as §1

A further assay deals with NCI-H460. As to the kind of experiment: Cytotoxicity against human H460 cells after 72 hrs by MTT assay. In kind it is functional, cell-based. Particulars: NCI-H460, 72 h. In short, it runs like this: as §1
For a further assay, the system named is MCF7. As to the kind of experiment: Cytotoxicity against human MCF7 cells after 72 hrs by MTT assay. In kind it is functional, cell-based. Particulars: MCF7, 72 h. In short, it runs like this:
as §1

The target of assay [1] is DNA topoisomerase 2-alpha (Homo sapiens) (UniProt P11388). As to the kind of experiment: Inhibition of human topoisomerase 2-mediated DNA cleavage at 50 uM incubated for 45 mins followed by enzyme addition measured after 30 mins by agarose gel electrophoresis. The procedure, abridged:
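Compounds (50 μM) incubated with 350 ng supercoiled pUC19 before topoisomerase II addition; gel quantified for percentage poisoning normalized to etoposide at the same concentration.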

Sequence of DNA topoisomerase 2-alpha (Homo sapiens) (P11388 whole entry): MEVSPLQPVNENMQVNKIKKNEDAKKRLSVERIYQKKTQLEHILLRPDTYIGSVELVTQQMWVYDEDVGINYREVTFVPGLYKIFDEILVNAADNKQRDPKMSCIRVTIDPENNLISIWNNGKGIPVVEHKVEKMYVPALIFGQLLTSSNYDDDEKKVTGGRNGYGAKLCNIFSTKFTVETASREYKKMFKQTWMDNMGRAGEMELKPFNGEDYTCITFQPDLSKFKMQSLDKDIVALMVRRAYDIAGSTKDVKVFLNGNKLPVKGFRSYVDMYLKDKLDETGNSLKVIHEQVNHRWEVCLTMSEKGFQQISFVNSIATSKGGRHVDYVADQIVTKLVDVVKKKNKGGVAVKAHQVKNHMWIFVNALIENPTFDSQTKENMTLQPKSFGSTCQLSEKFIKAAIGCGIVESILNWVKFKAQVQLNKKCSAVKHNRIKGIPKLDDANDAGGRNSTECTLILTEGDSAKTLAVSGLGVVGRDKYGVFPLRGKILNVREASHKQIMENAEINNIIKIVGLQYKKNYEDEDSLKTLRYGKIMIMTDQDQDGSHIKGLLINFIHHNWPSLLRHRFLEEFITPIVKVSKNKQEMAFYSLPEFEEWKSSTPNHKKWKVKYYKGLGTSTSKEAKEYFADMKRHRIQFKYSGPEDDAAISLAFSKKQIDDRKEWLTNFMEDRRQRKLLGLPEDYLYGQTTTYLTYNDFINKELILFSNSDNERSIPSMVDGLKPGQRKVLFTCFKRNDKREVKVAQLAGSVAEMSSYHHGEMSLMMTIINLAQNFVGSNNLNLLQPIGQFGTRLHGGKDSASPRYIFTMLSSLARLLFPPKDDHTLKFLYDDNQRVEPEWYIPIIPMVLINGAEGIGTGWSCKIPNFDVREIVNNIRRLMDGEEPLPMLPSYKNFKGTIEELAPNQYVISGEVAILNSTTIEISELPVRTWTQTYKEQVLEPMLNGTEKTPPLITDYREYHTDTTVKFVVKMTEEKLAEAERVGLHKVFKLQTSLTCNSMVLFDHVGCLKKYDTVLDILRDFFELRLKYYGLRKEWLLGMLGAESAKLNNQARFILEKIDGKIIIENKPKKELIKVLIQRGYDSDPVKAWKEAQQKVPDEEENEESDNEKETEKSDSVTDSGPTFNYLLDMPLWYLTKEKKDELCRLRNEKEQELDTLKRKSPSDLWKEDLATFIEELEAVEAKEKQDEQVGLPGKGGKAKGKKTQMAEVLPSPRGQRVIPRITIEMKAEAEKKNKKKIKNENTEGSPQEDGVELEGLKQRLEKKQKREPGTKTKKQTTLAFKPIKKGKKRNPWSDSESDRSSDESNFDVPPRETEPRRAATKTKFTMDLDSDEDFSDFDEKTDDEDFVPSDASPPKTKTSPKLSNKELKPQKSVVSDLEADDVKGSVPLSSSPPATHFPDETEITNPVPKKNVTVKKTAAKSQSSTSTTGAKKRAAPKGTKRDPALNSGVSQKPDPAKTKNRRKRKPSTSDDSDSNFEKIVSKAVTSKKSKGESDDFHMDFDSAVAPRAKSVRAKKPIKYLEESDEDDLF

The term IC50 denotes the point on the concentration scale where inhibition reaches its midpoint. A higher IC50 goes with a need for much substance. For `Cn1c(=O)c2sc3cc(C#N)ccc3c2c2ccccc21`, the IC50 was > 10000 nM in the assay on SW-620; > 10000 nM with HCT-116; ≥ 10000 nM with MOLT-4; > 10000 nM in the assay on NCI-H460; > 10000 nM in the assay with MCF7.

Consider `Cn1c(=O)c2sc3ccccc3c2c2cc(C#N)ccc21`, for which the IC50 with SW-620 is > 10000 nM; in the assay on HCT-116 it was > 10000 nM; with MOLT-4, 8700 nM; with NCI-H460 it was > 10000 nM; in the assay with MCF7, > 10000 nM.

Regarding `Cn1c(=O)c2sc3sccc3c2c2cc(C3=NCCN3)ccc21`, the IC50 came to 300 nM with SW-620; 1000 nM in the assay with HCT-116; 2000 nM in the assay on MOLT-4; 1000 nM with NCI-H460; 2000 nM in the assay with MCF7.

As to `CN(C)CCCNC(=O)c1ccc(NC(=O)c2sc3ccccc3c2Cl)cc1`, the 50% inhibitory concentration (IC50) in the assay on HCT-116 came out at 7000 nM; with NCI-H460, 3000 nM; in the assay with MCF7, 7000 nM.

Regarding `Cn1c(=O)c2sc3sccc3c2c2cc(C#N)ccc21`, the IC50 was > 10000 nM with SW-620; > 10000 nM with HCT-116; 4800 nM in the assay with MOLT-4; > 10000 nM in the assay with NCI-H460; > 10000 nM in the assay with MCF7.

`CCOC(=O)c1ccc2c(Cl)c(C(=O)Nc3ccc(C(=O)NCCCN(C)C)cc3)sc2c1`: the IC50 with SW-620 came out at 2000 nM; in the assay with HCT-116, 3000 nM; in the assay with MOLT-4 it was 2000 nM; in the assay with NCI-H460 it was 2000 nM; in the assay on MCF7, 5000 nM.

Turning to `Cc1ccc2c(Cl)c(C(=O)Nc3ccc(C(=O)NCCCN(C)C)cc3)sc2c1`, the half-maximal inhibitory concentration (IC50) with SW-620 turned out to be 2000 nM; in the assay on HCT-116, 3000 nM; in the assay on MOLT-4, 2000 nM; in the assay on NCI-H460, 2000 nM; with MCF7 it was 3000 nM.

Turning to `CN(C)CCCNC(=O)c1ccc2[nH]c(=O)c3sc4cc(Br)ccc4c3c2c1`, the IC50 with SW-620 was 400 nM; with HCT-116, 400 nM; with MOLT-4 it was 1000 nM; in the assay with NCI-H460, 2000 nM; in the assay on MCF7, 2000 nM.

On to `CN(C)CCCNC(=O)c1ccc2[nH]c(=O)c3sc4cc([N+](=O)[O-])ccc4c3c2c1`, for which the IC50 was 2000 nM in the assay with SW-620; 2000 nM in the assay with HCT-116; 2000 nM with MOLT-4; 23000 nM in the assay on NCI-H460; 3000 nM in the assay on MCF7.

As for `CN(C)CCCNC(=O)c1ccc2[nH]c(=O)c3sc4ccccc4c3c2c1`, the IC50 in the assay with SW-620 came to 1000 nM; in the assay on HCT-116, 1000 nM; in the assay on MOLT-4, 1000 nM; in the assay with NCI-H460, 2000 nM; in the assay on MCF7, 2000 nM.

As for `CCOC(=O)c1ccc2c(c1)sc1c(=O)[nH]c3ccc(C(=O)NCCCN(C)C)cc3c12`, the IC50 in the assay with SW-620 came out at 1000 nM; in the assay on HCT-116 it was 2000 nM; in the assay with MOLT-4, 1000 nM; with NCI-H460, 3000 nM; with MCF7, 3000 nM.

Turning to `CN(C)CCCNC(=O)c1ccc(NC(=O)c2sc3cc(Br)ccc3c2Cl)cc1`, the half-maximal inhibitory concentration (IC50) in the assay with SW-620, in the assay with HCT-116, in the assay with MOLT-4, in the assay with NCI-H460 and in the assay with MCF7 was 2000 nM in each case.

Turning to `CN(C)CCCNC(=O)c1ccc(NC(=O)c2sc3cc([N+](=O)[O-])ccc3c2Cl)cc1`, the IC50 worked out at 1000 nM in the assay on SW-620; 2000 nM in the assay on HCT-116; 2000 nM with MOLT-4; 2000 nM with NCI-H460; 2000 nM with MCF7.

Turning to `Cc1ccc2c(c1)sc1c(=O)[nH]c3ccc(C(=O)NCCCN(C)C)cc3c12`, the IC50 turned out to be 400 nM with SW-620; 1000 nM with HCT-116; 1000 nM with MOLT-4; 2000 nM in the assay with NCI-H460; 2000 nM in the assay on MCF7.

As for `COc1cc([C@@H]2c3cc4c(cc3[C@@H](O[C@@H]3O[C@@H]5CO[C@@H](C)O[C@H]5[C@H](O)[C@H]3O)[C@H]3COC(=O)[C@H]23)OCO4)cc(OC)c1O`, the inhibition result in assay [1] was “Active”.
